Reference: ChEMBL document CHEMBL1157790, “3'-bromo analogues of pyrimidine nucleosides as a new class of potent inhibitors of Mycobacterium tuberculosis” (J Med Chem, 2010)

What was measured:
Type in all cases: functional
[1] = test system: Mycobacterium tuberculosis; assay: Antimycobacterial activity against rifampin-resistant Mycobacterium tuberculosis H37Rv at 2 ug/ml by radiometric BACTEC assay
How it was run: (§1)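 Isoniazid- or rifampicin-resistant H37Rv, growing inoculum 2.5-5.0 × 10⁵ CFU/vial, in radiometric 7H12 (BACTEC 12B) medium at 37 °C with two-fold compound dilutions. Growth index read daily in a BACTEC 460 until the 1:100 inoculum control reached GI 30. Percent inhibition = GI test/GI control × 100.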

[2] = test system: Mycobacterium tuberculosis; assay: Antimycobacterial activity against isoniazid-resistant Mycobacterium tuberculosis H37Rv at 2 ug/ml by radiometric BACTEC assay; how it was run: as §1
[3] = test system: Mycobacterium tuberculosis; assay: Antimycobacterial activity against rifampin-resistant Mycobacterium tuberculosis H37Rv at 1 ug/ml by radiometric BACTEC assay; how it was run: as §1
[4] = test system: Mycobacterium tuberculosis; assay: Antimycobacterial activity against isoniazid-resistant Mycobacterium tuberculosis H37Rv at 10 ug/ml by radiometric BACTEC assay; how it was run: as §1
[5] = test system: Mycobacterium tuberculosis; assay: Antimycobacterial activity against rifampin-resistant Mycobacterium tuberculosis H37Rv at 1 to 2 ug/ml by radiometric BACTEC assay; how it was run: as §1
[6] = test system: Mycobacterium tuberculosis; assay: Antimycobacterial activity against rifampin-resistant Mycobacterium tuberculosis H37Rv at 10 ug/ml by radiometric BACTEC assay; how it was run: as §1
[7] = test system: Mycobacterium tuberculosis; assay: Antimycobacterial activity against rifampin-resistant Mycobacterium tuberculosis H37Rv at 5 to 10 ug/ml by radiometric BACTEC assay; how it was run: as §1
[8] = test system: Mycobacterium tuberculosis; assay: Antimycobacterial activity against isoniazid-resistant Mycobacterium tuberculosis H37Rv at 25 ug/ml by radiometric BACTEC assay; how it was run: as §1

Compound: CO[C@H]1/C=C/O[C@@]2(C)Oc3c(C)c(O)c4c(O)c(c(/C=N/N5CCN(C)CC5)c(O)c4c3C2=O)NC(=O)/C(C)=C\C=C\[C@H](C)[C@H](O)[C@@H](C)[C@@H](O)[C@@H](C)[C@H](OC(C)=O)[C@@H]1C [RIFAMPIN]
- inhibition at 2 µg/mL [1]: 0%

Compound: NNC(=O)c1ccncc1 [ISONIAZID]
- inhibition at 2 µg/mL [2]: 0%
- inhibition at 1 µg/mL [3]: 100%

Compound: Cc1cn([C@@H]2O[C@H](CO)[C@@H](Br)[C@@H]2O)c(=O)[nH]c1=O
- inhibition at 10 µg/mL [4]: 75%
- inhibition (INH) [5]: 50%
- inhibition at 2 µg/mL [2]: 50%
- inhibition at 10 µg/mL [6]: 70%

Compound: Cc1cn([C@H]2C[C@H](Br)[C@@H](CO)O2)c(=O)[nH]c1=O
- inhibition at 10 µg/mL [4]: 50%
- inhibition (INH) [7]: 50%
- inhibition at 25 µg/mL [8]: 75%
